Experimental data: ChEMBL document CHEMBL3525900, “Pharmacokinetics, distribution, and metabolism of [14C]sunitinib in rats, monkeys, and humans” (Drug Metab Dispos, 2012)

Columns and labels:
Type in all cases: ADME, organism-based
[1] = tested on: Spleen; experiment: Drug concentration in female albino rat spleen assessed as radioactivity per gram of tissue at 20 mg/kg administered as single dose via gastric gavage measured after 24 hrs by autoradiographic analysis; design: dose 20 mg/kg, dosed compound name [14C]Sunitinib; conditions: in vivo, po
[2] = tested on: Pancreas; experiment: Drug concentration in male Lister Hooded pigmented rat pancreas assessed as radioactivity per gram of tissue at 20 mg/kg administered as single dose via gastric gavage measured after 24 hrs by autoradiographic analysis; design: dose 20 mg/kg, dosed compound name [14C]Sunitinib; conditions: in vivo, po
[3] = Drug concentration in female Lister Hooded pigmented rat thyroid gland assessed as radioactivity per gram of tissue at 20 mg/kg administered as single dose via gastric gavage measured after 24 hrs by autoradiographic analysis; design: dose 20 mg/kg, dosed compound name [14C]Sunitinib; conditions: in vivo, po
Outline: (§1)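 Lister Hooded (pigmented) rats, ca 7-8 weeks old, acclimated 7 days, given [14C]sunitinib L-malate by gastric gavage at 20 mg/kg (15 mg freebase/kg, 100 µCi/kg). One male and one female killed by CO2 at 24, 72, 168 and 336 h. Carcasses frozen in solid CO2/hexane and embedded in frozen cellulose. 30 µm sagittal cryosections were freeze-dried. Tissue radioactivity measured by quantitative whole-body autoradiography against calibration standards, with background subtracted.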

[4] = tested on: Rattus norvegicus; experiment: AUC (0 to infinity) as total radioactivity in female Sprague-Dawley rat plasma at 5 mg/kg, iv administered as single dose by LC/MS/MS analysis; design: dose 5 mg/kg, dosed compound name [14C]Sunitinib, route intravenous, time infinity; conditions: in vivo
Outline: (§2)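 Single dose of [14C]sunitinib L-malate as free base, 50 µCi/kg. IV dose was 5 mg/kg by tail vein in 5 females. Oral dose was 15 mg/kg by gavage in 3 females and 3 males. Total radioactivity was by scintillation counting. […] Cmax was read from raw data, t½ by log-linear regression, AUC by linear trapezoidal rule.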

[5] = tested on: Rattus norvegicus; experiment: AUC (0 to infinity) as total radioactivity in female Sprague-Dawley rat plasma at 15 mg/kg, po administered as single dose by LC/MS/MS analysis; design: time infinity, dose 15 mg/kg, dosed compound name [14C]Sunitinib, route oral; conditions: in vivo; outline: as §2
[6] = Drug concentration in female Lister Hooded pigmented rat pituitary gland assessed as radioactivity per gram of tissue at 20 mg/kg administered as single dose via gastric gavage measured after 24 hrs by autoradiographic analysis; design: dose 20 mg/kg, dosed compound name [14C]Sunitinib; conditions: in vivo, po; outline: as §1
[7] = Drug concentration in male Lister Hooded pigmented rat testis assessed as radioactivity per gram of tissue at 20 mg/kg administered as single dose via gastric gavage measured after 24 hrs by autoradiographic analysis; design: dose 20 mg/kg, dosed compound name [14C]Sunitinib; conditions: in vivo, po
[8] = Drug concentration in female albino rat pituitary gland assessed as radioactivity per gram of tissue at 20 mg/kg administered as single dose via gastric gavage measured after 6 hrs by autoradiographic analysis; design: dose 20 mg/kg, dosed compound name [14C]Sunitinib; conditions: in vivo, po
Outline: (§3)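 Sprague Dawley albino rats, ca 7-8 weeks old, dosed once by gastric gavage with [14C]sunitinib L-malate (15 mg freebase/kg, 100 µCi/kg). One male and one female killed by CO2 at 3, 6, 24, 72 and 168 h. Carcasses frozen in solid CO2/hexane, embedded and cut into 30 µm sagittal sections, then freeze-dried. Radioactivity quantified by whole-body autoradiography against standards by regression, background subtracted.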

[9] = Drug concentration in female albino rat lachrymal gland assessed as radioactivity per gram of tissue at 20 mg/kg administered as single dose via gastric gavage measured after 24 hrs by autoradiographic analysis; design: dose 20 mg/kg, dosed compound name [14C]Sunitinib; conditions: in vivo, po; outline: as §3
[10] = tested on: Rattus norvegicus; experiment: Apparent terminal half life as total radioactivity in female Sprague-Dawley rat plasma at 15 mg/kg, po administered as single dose by LC/MS/MS analysis; design: dose 15 mg/kg, dosed compound name [14C]Sunitinib, route oral; conditions: in vivo; outline: as §2
[11] = Drug concentration in female albino rat eye assessed as radioactivity per gram of tissue at 20 mg/kg administered as single dose via gastric gavage measured after 24 hrs by autoradiographic analysis; design: dose 20 mg/kg, dosed compound name [14C]Sunitinib; conditions: in vivo, po; outline: as §3
[12] = Drug concentration in male albino rat skeletal muscle assessed as radioactivity per gram of tissue at 20 mg/kg administered as single dose via gastric gavage measured after 6 hrs by autoradiographic analysis; design: dose 20 mg/kg, dosed compound name [14C]Sunitinib; conditions: in vivo, po
[13] = tested on: Zone of skin; experiment: Drug concentration in male albino rat abdomen skin assessed as radioactivity per gram of tissue at 20 mg/kg administered as single dose via gastric gavage measured after 24 hrs by autoradiographic analysis; design: dose 20 mg/kg, dosed compound name [14C]Sunitinib; conditions: in vivo, po
[14] = tested on: Small intestine; experiment: Drug concentration in male Lister Hooded pigmented rat small intestine assessed as radioactivity per gram of tissue at 20 mg/kg administered as single dose via gastric gavage measured after 168 hrs by autoradiographic analysis; design: dose 20 mg/kg, dosed compound name [14C]Sunitinib; conditions: in vivo, po
[15] = Drug concentration in male albino rat salivary gland assessed as radioactivity per gram of tissue at 20 mg/kg administered as single dose via gastric gavage measured after 3 hrs by autoradiographic analysis; design: dose 20 mg/kg, dosed compound name [14C]Sunitinib; conditions: in vivo, po
[16] = Drug concentration in male albino rat uveal tract assessed as radioactivity per gram of tissue at 20 mg/kg administered as single dose via gastric gavage measured after 24 hrs by autoradiographic analysis; design: dose 20 mg/kg, dosed compound name [14C]Sunitinib; conditions: in vivo, po
[17] = tested on: Zone of skin; experiment: Drug concentration in female Lister Hooded pigmented rat abdomen skin assessed as radioactivity per gram of tissue at 20 mg/kg administered as single dose via gastric gavage measured after 168 hrs by autoradiographic analysis; design: dose 20 mg/kg, dosed compound name [14C]Sunitinib; conditions: in vivo, po
Outline: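 Pigmented Lister Hooded rats, 7-8 weeks old, received [14C]sunitinib L-malate by gavage at 20 mg/kg (15 mg freebase/kg, 100 µCi/kg). One rat per sex was killed by CO2 at each of 24, 72, 168 and 336 h. Carcasses were frozen in solid CO2/hexane and cut into 30 µm sagittal sections, then freeze-dried. Tissue radioactivity was quantified by whole-body autoradiography calibrated against standards by regression (LOQ 0.04–0.06 µg eq/g).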

[18] = Drug concentration in male albino rat thyroid gland assessed as radioactivity per gram of tissue at 20 mg/kg administered as single dose via gastric gavage measured after 6 hrs by autoradiographic analysis; design: dose 20 mg/kg, dosed compound name [14C]Sunitinib; conditions: in vivo, po
[19] = tested on: Zone of skin; experiment: Drug concentration in male Lister Hooded pigmented rat abdomen skin assessed as radioactivity per gram of tissue at 20 mg/kg administered as single dose via gastric gavage measured after 168 hrs by autoradiographic analysis; design: dose 20 mg/kg, dosed compound name [14C]Sunitinib; conditions: in vivo, po
[20] = tested on: Large intestine; experiment: Drug concentration in male Lister Hooded pigmented rat large intestine assessed as radioactivity per gram of tissue at 20 mg/kg administered as single dose via gastric gavage measured after 72 hrs by autoradiographic analysis; design: dose 20 mg/kg, dosed compound name [14C]Sunitinib; conditions: in vivo, po
[21] = tested on: Spleen; experiment: Drug concentration in female Lister Hooded pigmented rat spleen assessed as radioactivity per gram of tissue at 20 mg/kg administered as single dose via gastric gavage measured after 24 hrs by autoradiographic analysis; design: dose 20 mg/kg, dosed compound name [14C]Sunitinib; conditions: in vivo, po; outline: as §1
[22] = tested on: Heart; experiment: Drug concentration in female Lister Hooded pigmented rat heart assessed as radioactivity per gram of tissue at 20 mg/kg administered as single dose via gastric gavage measured after 24 hrs by autoradiographic analysis; design: dose 20 mg/kg, dosed compound name [14C]Sunitinib; conditions: in vivo, po; outline: as §1
[23] = tested on: Small intestine; experiment: Drug concentration in male albino rat small intestine assessed as radioactivity per gram of tissue at 20 mg/kg administered as single dose via gastric gavage measured after 72 hrs by autoradiographic analysis; design: dose 20 mg/kg, dosed compound name [14C]Sunitinib; conditions: in vivo, po
[24] = Drug concentration in male Lister Hooded pigmented rat pituitary gland assessed as radioactivity per gram of tissue at 20 mg/kg administered as single dose via gastric gavage measured after 168 hrs by autoradiographic analysis; design: dose 20 mg/kg, dosed compound name [14C]Sunitinib; conditions: in vivo, po
[25] = tested on: Spleen; experiment: Drug concentration in male Lister Hooded pigmented rat spleen assessed as radioactivity per gram of tissue at 20 mg/kg administered as single dose via gastric gavage measured after 72 hrs by autoradiographic analysis; design: dose 20 mg/kg, dosed compound name [14C]Sunitinib; conditions: in vivo, po
[26] = tested on: Kidney; experiment: Drug concentration in male Lister Hooded pigmented rat kidney assessed as radioactivity per gram of tissue at 20 mg/kg administered as single dose via gastric gavage measured after 168 hrs by autoradiographic analysis; design: dose 20 mg/kg, dosed compound name [14C]Sunitinib; conditions: in vivo, po

## CCN(CC)CCNC(=O)c1c(C)[nH]c(/[14CH]=C2\C(=O)Nc3ccc(F)cc32)c1C.O=C(O)C[C@H](O)C(=O)O
[1]
  Radiolabel recovery: 4.42 ugequiv
[2]
  Radiolabel recovery: 1.23 ugequiv
[3]
  Radiolabel recovery: 0.64 ugequiv
[4]
  AUC: 17427 ng.Eq.hr/ml
[5]
  AUC: 69949 ng.Eq.hr/ml
[6]
  Radiolabel recovery: 2.87 ugequiv
[7]
  Radiolabel recovery: 2.27 ugequiv
[8]
  Radiolabel recovery: 20.88 ugequiv
[9]
  Radiolabel recovery: 6.79 ugequiv
[10]
  t1/2 lambda z: 9 h
[11]
  Radiolabel recovery: 0.43 ugequiv
[12]
  Radiolabel recovery: 2.3 ugequiv
[13]
  Radiolabel recovery: 3.39 ugequiv
[14]
  Radiolabel recovery: 0.06 ugequiv
[15]
  Radiolabel recovery: 17.24 ugequiv
[16]
  Radiolabel recovery: 0.13 ugequiv
[17]
  Radiolabel recovery: 0.17 ugequiv
[18]
  Radiolabel recovery: 18.76 ugequiv
[19]
  Radiolabel recovery: 0.58 ugequiv
[20]
  Radiolabel recovery: 0.08 ugequiv
[21]
  Radiolabel recovery: 2.79 ugequiv
[22]
  Radiolabel recovery: 0.47 ugequiv
[23]
  Radiolabel recovery: 0.15 ugequiv
[24]
  Radiolabel recovery: 81.06 ugequiv
[25]
  Radiolabel recovery: 0.13 ugequiv
[26]
  Radiolabel recovery: 0.06 ugequiv
